High-throughput results from PubChem.
KCNK3 block – human KCNK3 channel inhibition, primary screen; O14649; CHO-KCNK3 thallium flux, FluxOR fluorescence; stronger effect = lower value; 340,000 tested, 0.84% active; B-score at 10 µM;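 active = B-score under library mean minus 4 SD, starting fluorescence ratio at most library mean plus 5 SD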;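 also: more negative B-score means stronger inhibition of thallium flux through KCNK3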
Target sequence (O14649 whole entry, looked up): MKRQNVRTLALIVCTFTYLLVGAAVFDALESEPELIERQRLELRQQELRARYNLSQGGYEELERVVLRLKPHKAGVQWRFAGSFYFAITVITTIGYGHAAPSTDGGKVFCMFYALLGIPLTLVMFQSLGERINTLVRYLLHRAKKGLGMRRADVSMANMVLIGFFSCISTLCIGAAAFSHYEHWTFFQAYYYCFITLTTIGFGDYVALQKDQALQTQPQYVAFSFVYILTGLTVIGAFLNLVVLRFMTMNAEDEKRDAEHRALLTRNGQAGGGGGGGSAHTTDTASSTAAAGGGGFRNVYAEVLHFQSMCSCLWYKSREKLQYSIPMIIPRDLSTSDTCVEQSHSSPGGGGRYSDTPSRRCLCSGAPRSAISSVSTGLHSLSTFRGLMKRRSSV
KCNQ1 inh – human KCNQ1 channel inhibition | CHO-K1 KCNQ1, FluxOR thallium flux fluorescence; stronger effect = higher value | 310,000 tested, 1.3% active | B-score at 10 µM | P51787 | AID 2642;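 active = compounds whose thallium flux B-score, printed positive for inhibition, exceeds three library SD while starting fluorescence stays within three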;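 also: channel opened by potassium depolarization with thallium stimulus after 20 min compound exposure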
KCNQ1 pot – potentiates or activates the human KCNQ1 potassium channel | P51787 | B-score at 10 µM | CHO-K1 KCNQ1, thallium flux FluxOR fluorescence; stronger effect = higher value | 310,000 tested, 0.35% active;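 active = fluorescence ratio B-score, a plate-corrected score, at least three library SD, with initial intensity B-score within 5 SD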
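assay system = CHO-K1 cells stably expressing KCNQ1 | medium = assay buffer, equal DMSO in all wells | timing = 37 °C overnight plating, 90-min dark dye load, 20-min compound pretreatment | measured by = kinetic FluxOR thallium fluorescence, 10-s 1-Hz baseline, 110-s post-stimulus read | measure = fluorescence change relative to baseline, converted to B score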
hERG rescue – shields human hERG channel from block by proarrhythmic agents; CHO-hERG, FluxOR thallium flux, dofetilide IC70 present; activation (rescue from dofetilide block), less the hit threshold, % at 10 µM; Q12809; 310,000 tested, 0.51% active;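 active = activation above the mean of controls blocked by dofetilide plus 5 SD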;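 also: thallium influx through hERG after potassium depolarization seen as dye fluorescence rise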
KCNK9 block – inhibitors of human KCNK9 two-pore domain potassium channel; HEK293 KCNK9, FluxOR thallium flux fluorescence; stronger effect = lower value; B-score at 10 µM; 310,000 tested, 1.2% active; AID 488922;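 active = ratio B-score over 3 SD below the library mean, with starting fluorescence within 5 SD of its mean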;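 also: negative B-score means less thallium flux so channel inhibition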
KCNK9 block conf – confirmation of human KCNK9 potassium channel inhibitors; shares compounds with KCNK9 block; HEK293 KCNK9 cells, FluxOR thallium flux fluorescence; inhibition, % at 10 µM; 4,900 tested, 43% active; AID 492992;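 active = thallium signal inhibited by more than 5 SD of the compound-free buffer control wells, on both duplicate plates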;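 also: 0% = assay buffer control wells without compound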
Kir21 sel – tests whether KCNK9 modulators also affect mouse Kir2.1 | shares compounds with KCNK9 block | Kir2.1 cells, FluxOR thallium flux fluorescence | inhibition, % at 10 µM | 4,900 tested, 4% active;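 active = thallium signal drop more than 5 SD beyond the mean of the no-compound control wells, seen in both duplicate plates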;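 also: signal is fluorescence rise after thallium addition divided by baseline fluorescence; plate controls were assay buffer only for no effect and full block by chlorpromazine control for full effect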
HEK293 Tl ctr – non-induced cell nonspecific activity of KCNK9 modulators | 4,900 tested, 40% active | inhibition, % at 10 µM | non-induced KCNK9-HEK293, FluxOR thallium flux | shares compounds with KCNK9 block | AID 492997;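 active = thallium signal drop beyond 5 SD of the untreated control mean, on both duplicate plates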;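 also: plate controls were buffer only IC0 wells for no effect and SID17386958 at its maximal inhibitory level for full effect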
* hit, by the source's call; i = inactive; / = not tested or not shown. This is a sample that favours compounds with a hit; in the whole collection about 3.1% have one here.

SMILES	KCNK3 block	KCNQ1 inh	KCNQ1 pot	hERG rescue	KCNK9 block	KCNK9 block conf	Kir21 sel	HEK293 Tl ctr
O=c1ccc2c(o1)/C(=C/C=C(Cl)Cl)CCC2	i	i	i	-3	-12*	42%*	i	36%*
CC(=O)c1c(C)[nH]c(C(=O)N2CCN(c3ccccn3)CC2)c1C	i	i	i	-12	i	/	/	/
O=C(Nc1cccnc1)c1ccc(N2CCOCC2)c([N+](=O)[O-])c1	i	i	i	-8	i	/	/	/
CC(=O)Nc1ccc(C(=O)NNC(=O)c2ccc(Cl)cc2Cl)cc1	i	i	i	-7	i	/	/	/
CN(C)S(=O)(=O)c1cccc(NC(=S)NC23CC4CC(CC(C4)C2)C3)c1	i	i	i	-1	i	/	/	/
COCc1ccc(C(=O)N2CCCC(Nc3ccc(C(C)C)cc3)C2)s1 (stereo unspecified)	i	i	i	-6	i	i	i	i
CCc1nc2ccccc2nc1N1CCN(S(=O)(=O)c2ccc(Cl)cc2)CC1	i	i	i	-4	i	/	/	/
COC(=O)c1c(NS(=O)(=O)c2ccc3ccccc3c2)sc2c1CCCC2	i	i	33*	17*	i	i	i	i
CC(C)Oc1ccc(Cn2c(=O)sc3ccccc32)cc1	i	i	i	-6	i	i	i	30%*
Cc1ccc(F)c(NC(=O)/C(C#N)=C(\O)c2ccc(C(C)(C)C)cc2)c1	i	7*	i	-11	i	i	i	i
CCC(=O)Nc1cccc(NC(=S)NC(=O)c2cccc(C)c2)c1	i	i	i	-11	i	/	/	/
CCOC(=O)N1CCN(C(=O)c2cc3c(s2)-c2c(C)cccc2OC3)CC1	i	i	i	-4	i	/	/	/
O=C(Nc1cc(S(=O)(=O)N2CCOCC2)ccc1Cl)C(=O)c1c(-c2ccccc2)cc2ccccn12	i	i	i	-5	-8.2*	i	i	i
CCCOC(=O)Cn1cnc2scc(-c3ccc(OC)cc3)c2c1=O	i	i	i	-7	i	i	i	i
C=CCN1C(=O)C(Cc2ccccc2)S/C1=N/N=C/c1cccs1 (stereo unspecified)	i	8*	i	-9	i	i	i	i
COc1ccc(C(=O)C2CCCN(C(=O)c3ccccc3C(C)=O)C2)cc1F (stereo unspecified)	i	i	i	-7	i	/	/	/
CCOc1ccc(-c2cc(NC(=O)c3c(F)cccc3F)c(C(=O)O)s2)cc1	i	i	i	-11	i	i	i	i
CCN(C[C@H]1N[C@@](CC)(C(=O)OC)[C@H]2C(=O)N(C)C(=O)[C@@H]12)C(=O)C1CCCCC1	i	/	/	/	/	/	/	/
N#CC1(Cc2ccccc2)c2ccccc2C=CN1C(=O)c1ccccc1 (stereo unspecified)	i	6*	i	-19	-9.8*	46%*	i	31%*
CCC1CCCCN1C(=O)CSc1nc2ccsc2c(=O)n1Cc1ccccc1 (stereo unspecified)	i	i	i	-23	i	i	i	i
Fc1ccccc1N1CCN(C2CCCN(Cc3ccccc3C(F)(F)F)C2)CC1 (stereo unspecified)	i	i	i	-13	i	i	i	i
CCN1C[C@@H]2[C@@H]3C(=O)N(C)C(=O)[C@@H]3[C@](Cc3ccccc3)(C1=O)N2C(=O)c1ccc(F)cc1	i	/	/	/	/	/	/	/
CCOc1ccc(CNC(=O)CCC(=O)N2Cc3ccccc3Oc3ncccc32)cc1	i	i	i	-8	i	/	/	/
O=[N+]([O-])c1cc(CN2CCN(c3cccc(C(F)(F)F)c3)CC2)c2cccnc2c1O	i	i	i	-3	i	i	i	i
CCOc1cc(/C=N/Nc2nc3ccccc3[nH]2)cc(Br)c1OCC(=O)N(C)C	i	i	i	-3	-11*	58%*	i	i
SMILES	KCNK3 block	KCNQ1 inh	KCNQ1 pot	hERG rescue	KCNK9 block	KCNK9 block conf	Kir21 sel	HEK293 Tl ctr
CCOC(=O)C1=C(C)NC(=S)NC1c1ccc(-c2cccc(Cl)c2C)o1 (stereo unspecified)	i	i	i	-7	-8.6*	i	i	i
Cc1nnc(SCC(=O)Nc2cc(C(C)(C)C)nn2-c2ccccc2)s1	i	i	i	-7	i	/	/	/
S=C(NC1CC1)N1CCN(C(=S)NC2CC2)CC1	i	i	i	-3	i	/	/	/
CCOC(=O)c1sc2nc(C)nc(N3CCN(S(=O)(=O)c4ccccc4)CC3)c2c1C	i	/	/	/	/	/	/	/
COc1ccccc1Nc1nnc(SCC(=O)c2c(N)n(C3CC3)c(=O)[nH]c2=O)s1	i	/	/	/	/	/	/	/
COc1ccc(-c2cc(C(=O)Nc3c(F)cc(F)cc3Br)no2)cc1	i	i	i	-6	i	/	/	/
O=C(CCSc1ccc(Cl)cc1)N1CCCCCC1	i	i	i	-7	i	i	i	i
CCCN(CCC)C(=O)Cn1c(=O)c2ccccc2n2c(=S)sc(-c3ccccc3C)c12	i	i	i	-1	i	i	i	i
N/C(=N\OC(=O)c1cccc2ccccc12)c1ccc(Br)cc1	i	i	i	-4	-8.3*	35%*	i	28%*
O=C(C1CC(c2ccc(F)cc2)=NO1)N1CCc2ccccc2C1 (stereo unspecified)	i	i	i	-6	i	/	/	/
COc1ccccc1N=c1oc2cc(O)ccc2cc1C(N)=O	i	i	i	-12	i	/	/	/
O=C(O)c1ccc(Cl)c(S(=O)(=O)N(Cc2ccccc2)c2ccc(Cl)cc2)c1	i	i	i	-16	i	i	i	i
COc1ccc(NC(=O)CN(C)C(=O)Cc2ccc3c(c2)CCC3)cc1	i	i	i	-8	i	/	/	/
